Hits are enriched below; roughly 3.5% of the tested compounds scored in any of these assays.
RGS4 pot: RGS4 potentiators or activators, primary screen, cell-based, HEK293 M3R inducible RGS4, calcium flux; carbachol calcium flux Fluo4; hits give low values; B-score at 10 µM; 310,000 tested, 0.92% active; AID 463111, 2010;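 active = B-score of the integrated calcium signal more than 4 SD below the library mean, with starting fluorescence not abnormally high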;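 note: negative B-score means reduced calcium response which marks RGS4 activation or potentiation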
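System: HEK293 FlpIn-TREx cells, stable M3R, doxycycline-inducible RGS4. Timing: overnight RGS4 induction, 30 min dye load 37 °C, 20 min compound RT. Also added: carbachol, ECmax concentration. Measured by: Fluo4 fluorescence kinetic imaging of calcium. Evaluation: integrated calcium ratio converted to B score.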
MrgX1 PAM: positive allosteric modulators of MrgX1, primary screen, HEK293 cells, Fluo-4 calcium flux; FDSS; hits give high values; Mas-related G-protein coupled receptor member X1 (Homo sapiens), Q96LB2; AID 588675, 2011; B-score at 10 µM; 310,000 tested, 0.63% active;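 active = plate-corrected calcium response at least 3 library SD above typical, normal starting fluorescence, not activating the receptor alone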;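 note: compound read alongside a low EC10 to EC30 dose of BAM8-22 agonist; peak minus trough fluorescence over baseline measured at the second addition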
Target sequence (Q96LB2 whole entry, looked up): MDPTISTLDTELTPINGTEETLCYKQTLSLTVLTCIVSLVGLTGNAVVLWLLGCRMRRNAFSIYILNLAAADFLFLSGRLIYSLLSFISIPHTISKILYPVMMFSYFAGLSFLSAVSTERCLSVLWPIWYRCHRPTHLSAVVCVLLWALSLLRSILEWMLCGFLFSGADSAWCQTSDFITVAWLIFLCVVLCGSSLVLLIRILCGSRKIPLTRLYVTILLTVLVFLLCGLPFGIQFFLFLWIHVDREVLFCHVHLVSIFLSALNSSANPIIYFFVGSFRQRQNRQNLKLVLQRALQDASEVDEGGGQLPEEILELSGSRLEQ
MrgX1 antag: antagonists of human MrgX1 receptor, primary screen, HEK293 cells, Fluo-4 calcium flux | 310,000 tested, 1.3% active | AID 588676, 2011 | BAM8-22 antagonism; hits give low values | B-score at 10 µM | Mas-related G-protein coupled receptor member X1 (Homo sapiens), Q96LB2;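 active = calcium-response B-score plate-corrected more than 3 library SD below zero, starting fluorescence within 5 deviations, no agonist response on first addition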;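 note: peak minus trough fluorescence over baseline after final BAM8-22 challenge near maximal dose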
RGS4 inh: RGS4 inhibitors, primary screen, cell-based, HEK293 M3R inducible RGS4, calcium flux; Regulator of G-protein signaling 4 (Homo sapiens), P49798; Fluo-4 calcium flux; hits give high values; triggered by carbachol at its EC20; B-score at 10 µM; 310,000 tested, 0.45% active;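 active = B-score, a plate-corrected calcium signal, over three deviations above library mean, with baseline fluorescence within five deviations of library mean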;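 note: RGS4 expression induced by doxycycline in cells with stable M3 receptor; B-score is computed from the integrated fluorescence ratio over baseline after carbachol; higher B-score means a larger calcium signal and so more RGS4 inhibition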
Target sequence (P49798 whole entry, looked up): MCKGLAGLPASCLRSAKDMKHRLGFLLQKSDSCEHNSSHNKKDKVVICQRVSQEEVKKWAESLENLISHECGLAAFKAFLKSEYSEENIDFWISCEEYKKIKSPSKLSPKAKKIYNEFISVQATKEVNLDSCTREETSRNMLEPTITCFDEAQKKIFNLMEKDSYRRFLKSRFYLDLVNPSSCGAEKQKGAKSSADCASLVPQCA
MrgX1 ag: agonists of human MrgX1 receptor, primary screen, HEK293 cells, Fluo-4 calcium flux. Mas-related G-protein coupled receptor member X1 (Homo sapiens), Q96LB2. Fluo-4 calcium fluorescence, agonist mode; hits give high values. B-score at 10 µM. 310,000 tested, 0.44% active;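 active = calcium response B-score plate-corrected fluorescence ratio at least 3 library SD, with starting fluorescence B-score inside 5 SD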
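System – MrgX1-expressing HEK293 cells · Incubation – cells plated overnight, dye loaded 0.5 h 37 °C, 0.5 h room temperature · Technique – kinetic Fluo-4 NW fluorescence of intracellular calcium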
MrgX1 allo conf: MrgX1 positive allosteric modulators, duplicate retest, confirmation, HEK293 cells, Fluo-4 calcium flux; shares compounds with MrgX1 PAM; Fluo-4 calcium fluorescence, FDSS; activation (ratio percentage), % at 10 µM; 1,200 tested, 13% active; AID 602413, 2012;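 active = ratio at least 3 SD above the weak peptide control, stable starting fluorescence, no direct agonism earlier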;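 note: compound followed by low BAM8-22 agonist challenge near EC20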
HEK293 Ca flux: nonspecific calcium signal in parental HEK293, confirmation, counter-screen for MrgX1 antagonist project, parental HEK293 cells, Fluo-4 calcium flux; shares compounds with MrgX1 antag; Fluo-4 calcium fluorescence, FDSS; fluorescence ratio F(max-min)/F0 at 10 µM; 4,000 tested, 2% active;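 active = duplicate-averaged calcium fluorescence ratio at least three times the standard deviation of buffer wells, a nonspecific response in parental cells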
HEK293 Ca counter: calcium response in parental HEK293 cells, primary screen, counter-screen for MrgX1 allosteric activator project, cell-based, Fluo-4 calcium flux, duplicate | AID 624114, 2012 | shares compounds with MrgX1 antag | Fluo-4 fluorescence ratio; hits give high values | fluorescence ratio F(max-min)/F0 at 10 µM | 4,000 tested, 0.4% active;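 active = calcium fluorescence ratio, averaged over duplicates, at least 3 SD of the buffer-well ratio, meaning a nonspecific response in receptor-free cells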;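 note: untransfected parental HEK293 lacking MrgX1 used as counterscreen for MrgX1 allosteric activators; fluorescence change taken during the second addition on a kinetic imager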
HEK293 Ca cntr2: calcium response in parental HEK293 cells, primary screen, counter-screen for MrgX1 agonist project, cell-based, Fluo-4 calcium flux, duplicate, agonist mode; shares compounds with MrgX1 antag; 4,000 tested, 8.7% active; AID 624115, 2012; Fluo-4 calcium fluorescence (FDSS); hits give high values; fluorescence ratio F(max-min)/F0 at 10 µM;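 active = calcium fluorescence ratio at least three times the spread of buffer wells, meaning a non-specific response in parental cells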
The depositor's hits bear a star; i = inactive; . = not tested or not shown.

SMILES	RGS4 pot	MrgX1 PAM	MrgX1 antag	RGS4 inh	MrgX1 ag	MrgX1 allo conf	HEK293 Ca flux	HEK293 Ca counter	HEK293 Ca cntr2
CSc1nnc(-c2ccccc2N=Cc2c(C)[nH]n(-c3ccc4ccccc4c3)c2=O)c(=O)[nH]1	i	12*	i	i	i	i	i	i	i
Cc1ccc(NC(=O)Cn2cc3c(n2)CCC(C)C3)cc1 (stereo not drawn)	i	i	i	i	i	.	.	.	.
O=C(COc1ccccc1[N+](=O)[O-])NNC(=O)Nc1cccc2ccccc12	i	i	i	i	i	.	.	.	.
Cc1ccc(CNC(=O)C(NS(=O)(=O)c2cccs2)C(C)C)cc1 (stereo not drawn)	i	i	i	i	i	.	.	.	.
COc1ccccc1OCCSc1nc(C)c(Cc2ccccc2)c(=O)[nH]1	i	i	i	i	i	.	.	.	.
O=C(CCc1ccccc1)Nc1nc2n(n1)C(c1ccccc1)CC(=O)N2 (stereo not drawn)	i	21*	i	i	i	i	i	i	i
CC(C)(C)c1cc(NCc2ccccn2)n2ncc(-c3ccccc3)c2n1	i	i	i	i	i	.	.	.	.
CCCCNC(=S)N(CCCO)Cc1cc2cc3c(cc2[nH]c1=O)OCCO3	i	i	i	i	i	.	.	.	.
Cn1c(N2CCN(C(c3ccccc3)c3ccccc3)CC2)nc2ccccc21	-7.1*	7.5*	i	i	i	i	i	i	i
CCc1noc(C)c1C(=O)Nc1nnc(C2CCCCC2)s1	i	i	i	i	i	.	.	.	.
CSc1ncccc1C(=O)NC1CC(C)(C)Cc2c1cnn2-c1ccccc1C (stereo not drawn)	i	17*	i	i	i	i	i	i	i
CCOC(=O)N1CCN(C(=O)c2ccc(OC(C)=O)cc2)CC1	i	i	i	i	i	.	.	.	.
COc1ccc(C2CC(c3ccccc3)Nc3nc(NC(=O)c4ccco4)nn32)cc1 (stereo not drawn)	i	i	i	i	i	.	.	.	.
CC1(C)CC(=O)c2sc(NS(=O)(=O)c3ccc(F)cc3)nc2C1	i	31*	i	i	i	6.6%*	i	i	i
O=C1NC(Cc2ccccc2)C(=O)Nc2ccc(Br)cc21 (stereo not drawn)	i	9.1*	i	i	i	i	i	i	i
CC(C)Oc1ccc(S(=O)(=O)N2CCOCC2)cc1NC(=O)C1=COCCO1	i	i	i	i	i	.	.	.	.
Cc1ccc(OCC(=O)N2CCN(c3nnc(-c4ccc(C)cc4)c4ccccc34)CC2)cc1	i	i	i	i	i	.	.	.	.
CSc1cc(-c2ccccc2)n(C)c(=O)c1C#N	i	i	i	i	i	.	.	.	.
COc1ccc(-c2cc(C(=O)N(C)CCc3ccc(OC)c(OC)c3)c3ccccc3n2)cc1	i	i	i	i	i	.	.	.	.
CCOc1ccc(/C=C2\SC(=S)N(N3C(=O)C4CC4C3=O)C2=O)cc1 (stereo not drawn)	i	i	i	i	i	.	.	.	.
c1ccc(Cn2cc(CN3CCCO3)c(-c3ccc4c(c3)OCO4)n2)cc1	i	i	i	i	i	.	.	.	.
O=C(NCCCc1ccccc1)c1ccc([N+](=O)[O-])cc1Cl	i	i	i	i	i	.	.	.	.
CC(C)N(C(=O)C(=O)c1cccn1-c1ccccc1C#N)C(C)C	i	i	i	i	i	.	.	.	.
COc1cccc(C2CC(c3cccs3)=NN2C(=O)CSC2=NN3CCCC(=O)N=C3S2)c1OC (stereo not drawn)	i	i	i	i	i	.	.	.	.
COCCN(C(=S)Nc1cc(C)cc(C)c1)C(C)c1ccco1 (stereo not drawn)	i	8.2*	i	i	i	i	i	i	i
SMILES	RGS4 pot	MrgX1 PAM	MrgX1 antag	RGS4 inh	MrgX1 ag	MrgX1 allo conf	HEK293 Ca flux	HEK293 Ca counter	HEK293 Ca cntr2
Cc1nc(-c2cccc(NC(=O)C3CCCCC3)c2)cs1	i	17*	i	i	i	i	i	i	i
CC(C)[C@H](NC(=O)c1ccccc1Cl)C(=O)OCc1cc([N+](=O)[O-])cc2c1OCOC2	i	i	i	i	i	.	.	.	.
COc1ccc(Cl)cc1S(=O)(=O)N1CCN(c2ccc(F)cc2)CC1	i	17*	i	i	i	i	i	i	i
COc1cc(SC)ccc1C(=O)OCC(=O)N1CCCC1	i	11*	i	i	i	i	i	i	i
Clc1ccc(-c2nnnn2-c2ccc(Cl)cc2)cc1	i	11*	i	i	i	i	i	i	i
Cc1ccc(NC(=S)NCC2CCN(C(C)c3ccccc3)C2)cc1 (stereo not drawn)	i	22*	i	i	i	i	i	i	i
CC1=CC(=O)c2ccccc2C1=O	i	i	i	i	i	.	.	.	.
Cn1c(-c2sccc2OCc2ccc(Cl)cc2Cl)n[nH]c1=S	i	9.9*	i	i	i	i	i	i	i
Cc1ccc(C)c(OCCC(=O)OCC(=O)NCCc2ccc(S(N)(=O)=O)cc2)c1	i	i	i	i	i	.	.	.	.
OC(CCN1CCCCC1)(c1ccccc1)C1C[C@@H]2C=C[C@H]1C2 (stereo partly drawn)	.	6.5*	i	.	i	i	i	i	i
Cc1cc(C(=O)COc2ccc3ccc(=O)oc3c2)c(C)n1C	i	i	i	i	i	.	.	.	.
Cc1csc(SCC(=O)NC(=O)NCCC(C)C)n1	i	i	i	i	i	.	.	.	.
